From the RNAGym collection of RNA variant scans (doi:10.1126/science.aae0568)
Fewer inactive variants are shown than the library holds.

B1: tRNA (parent)
chain: GUUCCGUUGGCGUAAUGGUAACGCGUCUCCCUCCUAAGGAGAAGACUGCGGGUUCGAGUCCCGUACGGAACG

Variants of: B1
Assay: yeast fitness relative to wild type (ratio to wild type); higher = fitter; tRNA-Arg(CCU), competitive growth, 37 C, YPD
How it was run: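 Variants of the tRNA-Arg(CCU) gene were chemically synthesised with a 3% per-site mutation rate across 69 sites and placed at the native genomic locus in Saccharomyces cerevisiae. Six parallel replicates of the pooled strains were competed in YPD at 37°C for 24 hours, and gene amplicons from the start and end populations were read by 100-nucleotide paired-end sequencing. Darwinian fitness relative to wild type was derived from changes in genotype frequencies. Genotypes required ≥ 100 starting reads, and estimates < 0.5 were set to 0.5.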

Variant	yeast fitness
GUUCCGUUGGCGUAAUGGUAACGCGUCUCCCUCCUAAGGAGAAGACUGCGGGUUCGCGUUCCGUACGGAACG [A57C C60U]	0.552
GUUCCGUUGGCGUAAUGGUAACGCGUCUCCCUCCUAAGGAGAAGACUGCGGGUUCGCGUGCCGUACGGAACG [A57C C60G]	0.503
GUUCCGUUGGCGUAAUGGUAACGCGUCUCCCUCCUAAGGAGAAGACUGCGGGUUCCAGUCCCGUACGGAGCG [G56C A70G]	0.672
GUUCCGUUGGCGUAAUGGUAACGCGUCUCCCUCCUAAGGAGAAGACUGCGGGUUCCAGUCCCGUACGGAUCG [G56C A70U]	0.83
GUUCCGUUGGCGUAAUGGUAACGCGUCUCCCUCCUAAGGAGAAGACUGCGGGUUCCAGACCCGUACGGAACG [G56C U59A]	0.663
GUUCCGUUGGCGUAAUGGUAACGCGUCUCCCUCCUAAGGAGAAGACUGCGGGUUCGCGUCUCGUUCGGAACG [A57C C61U A65U]	0.563
GUUCCGUUGGCGUAAUGGUAACGCGUCUCCCUCCUAAGGAGAAGACUGCGGGUUCCAGUCCCGUCCGGAACG [G56C A65C]	0.754
GUUCCGUUGGCGUAAUGGUAACGCGUCUCCCUCCUAAGGAGAAGACUGCGGGUUCCAGUCCCGUUCGGAACG [G56C A65U]	0.714
GUUCCGUUGGCGUAAUGGUAACGCGUCUCCCUCCUAAGGAGAAGACUGCGGGUUCAAGUCCCAUACCGAACG [G56A G63A G67C]	0.543
GUUCCGUUGGCGUAAUGGUAACGCGUCUCCCUCCUAAGGAGAAGACUGCGGGUUCAAGUCCCGUACGAAACG [G56A G68A]	1.04
GUUCCGUUGGCGUAAUGGUAACGCGUCUCCCUCCUAAGGAGAAGACUGCGGGUUCCAGUCCCGUACGGUCCG [G56C A69U A70C]	≤ 0.5
GUUCCGUUGGCGUAAUGGUAACGCGUCUCCCUCCUAAGGAGAAGACUGCGGGUUCCAGUCCUGUACGGAACG [G56C C62U]	0.913
GUUCCGUUGGCGUAAUGGUAACGCGUCUCCCUCCUAAGGAGAAGACUGCGGGUUCCAGUCCGGUACGGAACG [G56C C62G]	0.559
GUUCCGUUGGCGUAAUGGUAACGCGUCUCCCUCCUAAGGAGAAGACUGCGGGUUCCUGUUCCGUACGGAACG [G56C A57U C60U]	0.698
GUUCCGUUGGCGUAAUGGUAACGCGUCUCCCUCCUAAGGAGAAGACUGCGGGUUCGCGUCCUGUACGGAACG [A57C C62U]	0.565
GUUCCGUUGGCGUAAUGGUAACGCGUCUCCCUCCUAAGGAGAAGACUGCGGGUUCCAGUCCCGUACGAAACG [G56C G68A]	0.7
GUUCCGUUGGCGUAAUGGUAACGCGUCUCCCUCCUAAGGAGAAGACUGCGGGUUCCAGUCCCAUACGGAACG [G56C G63A]	0.571
GUUCCGUUGGCGUAAUGGUAACGCGUCUCCCUCCUAAGGAGAAGACUGCGGGUUCCACUCCCGUAUGGAACG [G56C G58C C66U]	0.625
GUUCCGUUGGCGUAAUGGUAACGCGUCUCCCUCCUAAGGAGAAGACUGCGGGUUCGCGUCCCGUACGGGACG [A57C A69G]	0.562

Variant	yeast fitness
GUUCCGUUGGCGUAAUGGUAACGCGUCUCCCUCCUAAGGAGAAGACUGCGGGUUCGCGUCCCGUACGGCACG [A57C A69C]	0.608
GUUCCGUUGGCGUAAUGGUAACGCGUCUCCCUCCUAAGGAGAAGACUGCGGGUUCCCGUCCCGUACGGAACG [G56C A57C]	0.529
GUUCCGUUGGCGUAAUGGUAACGCGUCUCCCUCCUAAGGAGAAGACUGCGGGUUCCGGUCCCGUACGGAACG [G56C A57G]	0.706
GUUCCGUUGGCGUAAUGGUAACGCGUCUCCCUCCUAAGGAGAAGACUGCGGGUUCCAGUCCGGUACGCAACG [G56C C62G G68C]	0.56
GUUCCGUUGGCGUAAUGGUAACGCGUCUCCCUCCUAAGGAGAAGACUGCGGGUUCAAGCCCCGUCCGGAGCG [G56A U59C A65C A70G]	0.568
GUUCCGUUGGCGUAAUGGUAACGCGUCUCCCUCCUAAGGAGAAGACUGCGGGUUCUAGUCCCGUGCGGAACG [G56U A65G]	0.615
GUUCCGUUGGCGUAAUGGUAACGCGUCUCCCUCCUAAGGAGAAGACUGCGGGUUCAAGCCCCGUACGGAACG [G56A U59C]	1.05
GUUCCGUUGGCGUAAUGGUAACGCGUCUCCCUCCUAAGGAGAAGACUGCGGGUUCGCGUCCCGUUCGGAACG [A57C A65U]	0.606
GUUCCGUUGGCGUAAUGGUAACGCGUCUCCCUCCUAAGGAGAAGACUGCGGGUUCGCGUCCCGUGCGGAACG [A57C A65G]	0.573
GUUCCGUUGGCGUAAUGGUAACGCGUCUCCCUCCUAAGGAGAAGACUGCGGGUUCCAGUACCGUACGGAACG [G56C C60A]	0.587
GUUCCGUUGGCGUAAUGGUAACGCGUCUCCCUCCUAAGGAGAAGACUGCGGGUUCCAGUCACUUACGGAACG [G56C C61A G63U]	0.539
GUUCCGUUGGCGUAAUGGUAACGCGUCUCCCUCCUAAGGAGAAGACUGCGGGUUCCAGUCCCGUACCGAACG [G56C G67C]	0.696
GUUCCGUUGGCGUAAUGGUAACGCGUCUCCCUCCUAAGGAGAAGACUGCGGGUUCCAGUCCCGUACGGAACG [G56C]	0.663
GUUCCGUUGGCGUAAUGGUAACGCGUCUCCCUCCUAAGGAGAAGACUGCGGGUUCUAGUCCCGUACGGAACG [G56U]	0.85
GUUCCGUUGGCGUAAUGGUAACGCGUCUCCCUCCUAAGGAGAAGACUGCGGGUUCUACUCCCGUACGGAACG [G56U G58C]	0.75
GUUCCGUUGGCGUAAUGGUAACGCGUCUCCCUCCUAAGGAGAAGACUGCGGGUUCUAAUCCCGUACGGAACG [G56U G58A]	0.589
GUUCCGUUGGCGUAAUGGUAACGCGUCUCCCUCCUAAGGAGAAGACUGCGGGUUCCAGUCCCGUACGGCACG [G56C A69C]	0.818
GUUCCGUUGGCGUAAUGGUAACGCGUCUCCCUCCUAAGGAGAAGACUGCGGGUUCAAGUCCCAUACGGAACG [G56A G63A]	0.726
GUUCCGUUGGCGUAAUGGUAACGCGUCUCCCUCCUAAGGAGAAGACUGCGGGUUCUAGUCCCGUUCGCAACG [G56U A65U G68C]	≤ 0.5
